# What was measured:
# [1] = tested on: Mus musculus; assay: Antagonist activity in sc dosed mouse assessed as inhibition of nicotine-induced antinociception after 5 mins by hot plate method; type: functional
# [2] = molecular target: Neuronal acetylcholine receptor subunit alpha-7 (Rattus norvegicus) (UniProt Q05941); assay: Antagonist activity at rat alpha7 nAChR expressed in Xenopus laevis oocytes assessed as inhibition of acetylcholine-induced response at 100 uM after 2 to 6 days by two electrode voltage clamp assay; type: functional, cell-based; conditions: Oocyte
# [3] = molecular target: T1, Neuronal acetylcholine receptor; alpha3/beta4 (Rattus norvegicus) (UniProt P04757+P12392); assay: Agonist activity at rat alpha3beta4 nAChR expressed in Xenopus laevis oocytes at 100 uM after 2 to 6 days by two electrode voltage clamp assay relative to acetylcholine; type: functional, cell-based; conditions: Oocyte
# Outline: (§1)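 Two-electrode voltage clamp on Xenopus oocytes injected with rat subunit cRNA (α3β4 at 1:1 molar ratio), incubated at 19 °C in modified Barth's saline (pH 7.6). Oocytes perfused with ND96 (pH 7.5) at 20–25 °C. 100 µM compound applied for 15 s (α3β4) or 5 s (α7), 3-min washes. Response compared with the mean of three preceding ACh applications and expressed as % of maximal ACh response.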
# [4] = molecular target: T2, Neuronal acetylcholine receptor subunit alpha-7 (Rattus norvegicus, UniProt Q05941); assay: Displacement of [125I]iodoMLA from rat cerebral cortex alpha7 nAChR at 50 nM incubated for 2 hrs by microplate scintillation assay; type: tissue-based
# Outline: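 Rat cerebral cortex membranes (3 mg wet weight) in Tris assay buffer pH 7.4. Run in triplicate, 2 h on ice. Nonspecific binding with 300 µM (–)-nicotine. Filtered onto BSA-presoaked GF/B and counted by microplate scintillation.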
# [5] = tested on: Mus musculus; assay: Effect on spontaneous locomotor activity in mouse at 10 mg/kg, sc after 5 mins by photocell based method; type: functional; conditions: route subcutaneous
# Outline: (§2)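 Mice put into photocell activity cages 5 min after s.c. saline or compound. Beam interruptions counted over the next 10 min.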
# [6] = molecular target: T3, Neuronal acetylcholine receptor; alpha4/beta2 (Rattus norvegicus) (UniProt P09483+P12390); assay: Agonist activity at rat alpha4beta2 nAChR expressed in Xenopus laevis oocytes at 100 uM after 2 to 6 days by two electrode voltage clamp assay relative to acetylcholine; type: functional, cell-based; conditions: Oocyte
# [7] = tested on: Mus musculus; assay: Antagonist activity in sc dosed mouse assessed as inhibition of nicotine-induced antinociception after 5 mins by tail flick method; type: functional
# [8] = molecular target: T3, Neuronal acetylcholine receptor; alpha4/beta2 (Rattus norvegicus); assay: Antagonist activity at rat alpha4beta2 nAChR expressed in Xenopus laevis oocytes assessed as inhibition of acetylcholine-induced response at 100 uM after 2 to 6 days by two electrode voltage clamp assay; type: functional, cell-based; conditions: Oocyte
# Outline: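 Xenopus oocytes expressing rat nAChRs (α4β2 and α3β4 subunits injected at 1:1), recorded by two-electrode voltage clamp in ND96 (pH 7.5) at 20–25 °C. Current compared with the mean of three preceding ACh-alone responses and given as % remaining.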
# [9] = molecular target: T1, Neuronal acetylcholine receptor; alpha3/beta4 (Rattus norvegicus); assay: Antagonist activity at rat alpha3beta4 nAChR expressed in Xenopus laevis oocytes assessed as inhibition of acetylcholine-induced response at 100 uM after 2 to 6 days by two electrode voltage clamp assay; type: functional, cell-based; conditions: Oocyte
# Outline: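 Xenopus oocytes expressing rat nAChRs (α4β2 and α3β4 subunits injected at 1:1), recorded by two-electrode voltage clamp in ND96 (pH 7.5) at 20–25 °C. […] Current compared with the mean of three preceding ACh-alone responses and given as % remaining.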
# [10] = tested on: Mus musculus; assay: Antinociception activity in mouse assessed as reaction time taken for jumping or licking paws at 10 mg/kg, sc after 5 mins by hot plate method; type: functional; conditions: route subcutaneous
# Outline: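 Mice placed on a 55 °C hot plate; latency is time to jump or paw-lick. Two baseline latencies taken at least 10 min apart. Tested 5 min after s.c. dosing. %MPE computed with a 40 s maximum. Eight mice per dose.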
# [11] = tested on: Mus musculus; assay: Effect on hypothermia in mouse assessed as variation in rectal temperature at 10 mg/kg, sc measured after 30 mins by thermister probe based method; type: functional; conditions: route subcutaneous
# Outline: (§3)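 Rectal temperature measured by thermistor probe inserted 24 mm, before and 30 min after s.c. saline or compound. Change computed for each mouse. Room temperature 21–24 °C.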
# [12] = Displacement of [3H]epibatidine from rat cerebral cortex alpha4beta2* nAChR incubated for 4 hrs by liquid scintillation assay; type: tissue-based
# Outline: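 Washed rat cerebral cortex membranes (3 mg wet weight) in 50 mM Tris pH 7.4 with 120 mM NaCl, 5 mM KCl, 2 mM CaCl2, 1 mM MgCl2. 4 h at room temperature. Nonspecific binding with 300 µM (–)-nicotine. Filtration on PEI-soaked GF/B. Ki from IC50 by Cheng–Prusoff.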
# [13] = molecular target: Neuronal acetylcholine receptor subunit alpha-7 (Rattus norvegicus) (UniProt Q05941); assay: Agonist activity at rat alpha7 nAChR expressed in Xenopus laevis oocytes at 100 uM after 2 to 6 days by two electrode voltage clamp assay relative to acetylcholine; type: functional, cell-based; conditions: Oocyte; outline: as §1
# [14] = tested on: Mus musculus; assay: Antinociception activity in sc dosed mouse assessed as reaction time taken for jumping or licking paws after 5 mins by hot plate method
# [15] = tested on: Mus musculus; assay: Effect on spontaneous locomotor activity in sc dosed mouse after 5 mins by photocell based method; type: functional; outline: as §2
# [16] = tested on: Mus musculus; assay: Antinociception activity in sc dosed mouse after 5 mins by tail-flick method
# [17] = tested on: Mus musculus; assay: Effect on hypothermia in sc dosed mouse assessed as variation in rectal temperature measured after 30 mins by thermister probe based method; type: functional; conditions: 0.5 h; outline: as §3
# [18] = tested on: Mus musculus; assay: Antinociception activity in mouse at 10 mg/kg, sc after 5 mins by tail-flick method; type: functional; conditions: route subcutaneous
# Outline: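 Mouse tail-flick: baseline latency 2–4 s, 10 s cutoff, tested 5 min after s.c. injection. %MPE = (test−control)/(10−control)×100. Eight to twelve mice per dose.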
# [19] = molecular target: Neuronal acetylcholine receptor; alpha4/beta2 (Rattus norvegicus, UniProt P09483+P12390); assay: Antagonist activity at rat alpha4beta2 nAChR expressed in Xenopus laevis oocytes assessed as inhibition of acetylcholine-induced response after 2 to 6 days by two electrode voltage clamp assay; type: functional, cell-based, Oocyte
# [20] = tested on: Mus musculus; assay: Antagonist activity in mouse assessed as inhibition of nicotine-induced antinociception at 10000 ug/kg, sc after 5 mins by hot plate method; type: functional
# [21] = molecular target: T2, Neuronal acetylcholine receptor subunit alpha-7; assay: Antagonist activity at rat alpha7 nAChR expressed in Xenopus laevis oocytes assessed as inhibition of acetylcholine-induced response after 2 to 6 days by two electrode voltage clamp assay; type: functional, cell-based, Oocyte
# [22] = molecular target: Neuronal acetylcholine receptor; alpha3/beta4 (Rattus norvegicus, UniProt P04757+P12392); assay: Antagonist activity at rat alpha3beta4 nAChR expressed in Xenopus laevis oocytes assessed as inhibition of acetylcholine-induced response after 2 to 6 days by two electrode voltage clamp assay; type: functional, cell-based, Oocyte
# [23] = tested on: Mus musculus; assay: Antagonist activity in mouse assessed as inhibition of nicotine-induced antinociception at 2000 ug/kg, sc after 5 mins by hot plate method; type: functional
# T2 sequence (Q05941 whole entry): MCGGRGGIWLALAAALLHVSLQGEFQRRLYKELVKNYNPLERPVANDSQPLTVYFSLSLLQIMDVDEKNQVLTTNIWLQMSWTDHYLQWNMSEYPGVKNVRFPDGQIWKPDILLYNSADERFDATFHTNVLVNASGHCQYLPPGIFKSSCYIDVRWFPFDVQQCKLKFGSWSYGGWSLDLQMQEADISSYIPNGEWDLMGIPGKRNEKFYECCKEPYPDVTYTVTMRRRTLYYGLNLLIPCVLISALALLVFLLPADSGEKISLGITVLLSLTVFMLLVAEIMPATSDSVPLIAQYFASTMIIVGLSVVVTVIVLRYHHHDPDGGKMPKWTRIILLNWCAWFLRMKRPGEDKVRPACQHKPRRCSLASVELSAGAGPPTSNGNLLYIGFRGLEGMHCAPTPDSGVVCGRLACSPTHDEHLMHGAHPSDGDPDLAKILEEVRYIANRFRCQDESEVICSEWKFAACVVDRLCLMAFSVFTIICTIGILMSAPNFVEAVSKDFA
# Chain of Neuronal acetylcholine receptor subunit alpha-7 (Rattus norvegicus) (Q05941 whole entry): as above
# Chain of Neuronal acetylcholine receptor; alpha4/beta2 (P09483 whole entry): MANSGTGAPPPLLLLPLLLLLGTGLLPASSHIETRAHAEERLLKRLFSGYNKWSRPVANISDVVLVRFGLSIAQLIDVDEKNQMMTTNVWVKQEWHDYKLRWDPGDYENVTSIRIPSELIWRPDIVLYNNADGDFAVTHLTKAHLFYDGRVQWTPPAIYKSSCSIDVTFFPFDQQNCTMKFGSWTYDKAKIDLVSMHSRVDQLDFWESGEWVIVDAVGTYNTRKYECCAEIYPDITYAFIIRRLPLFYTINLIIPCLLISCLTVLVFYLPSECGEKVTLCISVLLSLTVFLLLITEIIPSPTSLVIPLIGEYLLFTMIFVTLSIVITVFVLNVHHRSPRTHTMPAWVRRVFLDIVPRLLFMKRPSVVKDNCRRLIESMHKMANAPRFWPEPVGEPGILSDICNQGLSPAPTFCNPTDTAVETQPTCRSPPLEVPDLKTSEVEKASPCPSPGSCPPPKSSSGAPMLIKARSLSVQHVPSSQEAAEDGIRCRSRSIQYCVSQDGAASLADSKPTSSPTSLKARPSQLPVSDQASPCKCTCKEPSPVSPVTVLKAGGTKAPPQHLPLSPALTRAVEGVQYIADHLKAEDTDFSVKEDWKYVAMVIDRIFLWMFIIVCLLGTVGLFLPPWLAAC
# Chain of Neuronal acetylcholine receptor; alpha4/beta2 (P12390 whole entry): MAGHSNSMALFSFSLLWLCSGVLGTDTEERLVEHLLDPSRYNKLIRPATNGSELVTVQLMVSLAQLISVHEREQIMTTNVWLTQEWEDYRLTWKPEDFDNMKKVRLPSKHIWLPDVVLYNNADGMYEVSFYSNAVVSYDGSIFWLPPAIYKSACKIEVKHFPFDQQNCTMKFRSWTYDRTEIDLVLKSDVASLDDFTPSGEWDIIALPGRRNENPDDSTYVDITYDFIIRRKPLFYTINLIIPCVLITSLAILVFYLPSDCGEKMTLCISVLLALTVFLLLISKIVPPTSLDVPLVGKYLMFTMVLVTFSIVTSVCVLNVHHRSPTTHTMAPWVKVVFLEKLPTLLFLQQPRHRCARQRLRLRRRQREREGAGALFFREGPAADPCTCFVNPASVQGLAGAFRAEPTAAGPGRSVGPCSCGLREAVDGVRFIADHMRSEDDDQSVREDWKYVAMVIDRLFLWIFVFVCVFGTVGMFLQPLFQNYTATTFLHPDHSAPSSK
# Chain of Neuronal acetylcholine receptor; alpha3/beta4 (P04757 whole entry): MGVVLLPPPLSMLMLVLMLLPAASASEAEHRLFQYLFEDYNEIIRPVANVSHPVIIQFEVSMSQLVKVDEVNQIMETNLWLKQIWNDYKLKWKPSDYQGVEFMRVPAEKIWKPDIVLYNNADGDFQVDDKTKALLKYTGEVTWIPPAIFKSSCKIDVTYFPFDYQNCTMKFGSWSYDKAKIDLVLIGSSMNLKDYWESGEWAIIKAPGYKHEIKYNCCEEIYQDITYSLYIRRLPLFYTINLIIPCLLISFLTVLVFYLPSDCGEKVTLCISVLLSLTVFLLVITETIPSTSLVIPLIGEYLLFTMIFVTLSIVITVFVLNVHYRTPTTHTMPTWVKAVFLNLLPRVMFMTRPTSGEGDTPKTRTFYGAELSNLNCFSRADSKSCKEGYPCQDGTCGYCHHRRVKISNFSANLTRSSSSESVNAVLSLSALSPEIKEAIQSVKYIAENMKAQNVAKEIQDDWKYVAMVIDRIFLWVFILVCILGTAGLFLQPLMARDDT
# Chain of Neuronal acetylcholine receptor; alpha3/beta4 (P12392 whole entry): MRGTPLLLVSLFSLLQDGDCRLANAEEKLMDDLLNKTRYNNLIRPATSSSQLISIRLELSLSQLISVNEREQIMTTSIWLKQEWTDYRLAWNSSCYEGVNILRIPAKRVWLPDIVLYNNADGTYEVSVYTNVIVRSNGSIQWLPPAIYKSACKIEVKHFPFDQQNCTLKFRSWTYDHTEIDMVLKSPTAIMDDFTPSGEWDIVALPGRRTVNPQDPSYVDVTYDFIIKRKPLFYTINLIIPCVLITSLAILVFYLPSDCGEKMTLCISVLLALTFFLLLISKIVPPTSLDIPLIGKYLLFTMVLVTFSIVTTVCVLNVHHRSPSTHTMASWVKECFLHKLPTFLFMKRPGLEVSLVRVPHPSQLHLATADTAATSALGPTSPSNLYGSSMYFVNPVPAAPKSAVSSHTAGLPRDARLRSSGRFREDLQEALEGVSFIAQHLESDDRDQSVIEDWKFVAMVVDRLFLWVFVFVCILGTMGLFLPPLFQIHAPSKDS
SMILES,AD50 [1] [mg/kg],inhibition [2] [%],%max [3] [%],Ki [4] [µM],Activity [5] [%],%max [6] [%],AD50 [7] [mg/kg],inhibition [8] [%],inhibition [9] [%],Activity [10] [%],Activity [11] [%],Ki [12] [pM],%max [13] [%],ED50 [15] [mg/kg],ED50 [17] [mg/kg],Activity [18] [%],IC50 [19] [µM],IC50 [21] [µM],IC50 [22] [µM],other results
NS(=O)(=O)c1ccc(-c2cc(C3CC4CCC3N4)cnc2F)cc1 (racemic),1,18,0,> 2,5,0,0.0009,4,5,19,0,940,1.8,,,,,,,
Clc1ccc([C@H]2CC3CCC2N3)cn1 (mixture of isomers),,,97,,,131,,,,,,,150,0.001,0.004,,,,,ED50 [14]: 0.004 mg/kg; ED50 [16]: 0.006 mg/kg
c1cnc2cc3c(cc2n1)[C@@H]1CNC[C@H]3C1 [VARENICLINE],0.47,,66,,,13,0.0002,38,,10,,,74,2.1,2.8,11,,,,
N#Cc1ccc(-c2cc(C3CC4CCC3N4)cnc2F)cc1 (racemic),,49,6,> 2,0,0,,8,17,18,0,190,3,,,4,11,98,7,inhibition in vivo at 10 mg/kg [20]: 24%
NC(=O)c1ccc(-c2cc(C3CC4CCC3N4)cnc2F)cc1 (racemic),,54,8,1.87,,3.5,0.009,6,36,60,,120,17,,4.2,16,1.5,35,35,inhibition in vivo at 2 mg/kg [23]: 1%
O=[N+]([O-])c1ccc(-c2cc(C3CC4CCC3N4)cnc2F)cc1 (racemic),0.12,55,4,> 2,,0,0.003,6,9,,,9,6,0.22,0.21,5,3.2,32,7.9,
O=S(=O)(c1ccc(-c2cc(C3CC4CCC3N4)cnc2F)cc1)C(F)(F)F (racemic),,42,1.9,> 2,,0,1.6,7,15,,0,30,1.8,4.2,,3,,,,inhibition in vivo at 10 mg/kg [20]: 50%
CS(=O)(=O)c1ccc(-c2cc(C3CC4CCC3N4)cnc2F)cc1 (racemic),2.6,33,0,,12,0,0.018,,25,1,1,170,3,,,6,2.8,,11,
Fc1ncc(C2CC3CCC2N3)cc1-c1ccc(C(F)(F)F)cc1 (racemic),6,3,0,> 2,5,0,,8,4,6,0,440,4,,,,6,4,5,
